Experimental data as given in ChEMBL document CHEMBL1781961, “Synthesis and in vitro antibacterial activity of 7-(3-alkoxyimino-4-amino-4-methylpiperidin-1-yl) fluoroquinolone derivatives” (Eur J Med Chem, 2011).
Converted amounts (≈) assume the structure as drawn.

Assays:
[1] = test system: Enterococcus faecalis; test: Ratio of levofloxacin MIC to compound MIC for Enterococcus faecalis; format: functional
Procedure, shortened: (§1)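 MICs were measured by agar dilution on plates carrying serial twofold dilutions from […] down to 0.03. Plates were inoculated with 10⁴ cfu and incubated at 35 °C for 18 h. MIC was taken as the lowest concentration giving no visible growth. The ratio is the reference quinolone MIC divided by the test compound MIC for the same strain.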

[2] = Cytotoxicity against MDCK cells after 48 hrs by CPE assay; format: cell-based, Canis lupus familiaris; settings: dog
Procedure, shortened: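 MDCK cells kept in Minimum Essential Medium with Earle's salt plus 10% fetal bovine serum at 37 °C, 5% CO₂. […] Medium then replaced by assay medium with or without compound. After 48 h exposure, viability read by CPE assay. CC₅₀ calculated by Reed–Muench analysis.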

[3] = test system: Enterococcus faecalis; test: Antibacterial activity against 10^4 CFU Enterococcus faecalis 08-10 after 18 hrs by CLSI agar dilution method; format: functional; settings: 08-10, 18 h
[4] = test system: Staphylococcus epidermidis; test: Ratio of levofloxacin MIC to compound MIC for methicillin-sensitive Staphylococcus epidermidis 09-6; format: functional; procedure, shortened: as §1
[5] = test system: Streptococcus pneumoniae; test: Antibacterial activity against 10^4 CFU Streptococcus pneumoniae 08-4 after 18 hrs by CLSI agar dilution method; format: functional; settings: 08-4, 18 h
[6] = test system: Streptococcus pneumoniae; test: Ratio of levofloxacin MIC to compound MIC for Streptococcus pneumoniae 08-4; format: functional; procedure, shortened: as §1
[7] = test system: Pseudomonas aeruginosa; test: Antibacterial activity against 10^4 CFU Pseudomonas aeruginosa 09-32 after 18 hrs by CLSI agar dilution method; format: functional; settings: 09-32, 18 h
[8] = test system: Enterococcus faecalis; test: Ratio of gatifloxacin MIC to compound MIC for Enterococcus faecalis; format: functional; procedure, shortened: as §1
[9] = test system: Enterococcus faecium; test: Antibacterial activity against 10^4 CFU Enterococcus faecium 06-7 after 18 hrs by CLSI agar dilution method; format: functional; settings: 06-7, 18 h
[10] = test system: Enterococcus faecium; test: Antibacterial activity against 10^4 CFU Enterococcus faecium 08-2 after 18 hrs by CLSI agar dilution method; format: functional; settings: 08-2, 18 h
[11] = test system: Escherichia coli; test: Antibacterial activity against 10^4 CFU Escherichia coli 08-21 after 18 hrs by CLSI agar dilution method; format: functional; settings: 08-21, 18 h
[12] = test system: Staphylococcus aureus; test: Antibacterial activity against 10^4 CFU methicillin-sensitive Staphylococcus aureus 08-1 after 18 hrs by CLSI agar dilution method; format: functional; settings: 08-1, 18 h
[13] = test system: Staphylococcus epidermidis; test: Antibacterial activity against 10^4 CFU methicillin-sensitive Staphylococcus epidermidis 09-6 after 18 hrs by CLSI agar dilution method; format: functional; settings: 09-6, 18 h
[14] = test system: Enterococcus faecalis; test: Ratio of gemifloxacin MIC to compound MIC for Enterococcus faecalis; format: functional; procedure, shortened: as §1
[15] = test system: Staphylococcus aureus; test: Antibacterial activity against 10^4 CFU Staphylococcus aureus ATCC 25923 after 18 hrs by CLSI agar dilution method; format: functional; settings: ATCC 25923, 18 h
[16] = test system: Klebsiella pneumoniae; test: Antibacterial activity against 10^4 CFU Klebsiella pneumoniae 09-23 after 18 hrs by CLSI agar dilution method; format: functional; settings: 09-23, 18 h
[17] = test system: Klebsiella pneumoniae; test: Antibacterial activity against 10^4 CFU Klebsiella pneumoniae 09-22 after 18 hrs by CLSI agar dilution method; format: functional; settings: 09-22, 18 h
[18] = test system: Pseudomonas aeruginosa; test: Antibacterial activity against 10^4 CFU Pseudomonas aeruginosa ATCC 27853 after 18 hrs by CLSI agar dilution method; format: functional; settings: ATCC 27853, 18 h
[19] = test system: Staphylococcus aureus; test: Antibacterial activity against 10^4 CFU methicillin-resistant Staphylococcus aureus 08-1 after 18 hrs by CLSI agar dilution method; format: functional; settings: 08-1, 18 h
[20] = test system: Enterococcus faecalis; test: Antibacterial activity against 10^4 CFU Enterococcus faecalis 08-12 after 18 hrs by CLSI agar dilution method; format: functional; settings: 08-12, 18 h
[21] = test system: Escherichia coli; test: Antibacterial activity against 10^4 CFU Escherichia coli ATCC 25922 after 18 hrs by CLSI agar dilution method; format: functional; settings: ATCC 25922, 18 h
[22] = test system: Staphylococcus epidermidis; test: Antibacterial activity against 10^4 CFU methicillin-resistant Staphylococcus epidermidis 09-2 after 18 hrs by CLSI agar dilution method; format: functional; settings: 09-2, 18 h

**Q.** Which results are given for `CO/N=C1\CN(c2c(F)cc3c(=O)c(C(=O)O)cn(C4CC4)c3c2OC)CCC1(C)N` (configuration not stated)?
**A.** Ratio [1]: 4; CC50 at 48 h [2]: 729 µM; MIC [3]: 1 mg/L (≈ 2.31 µM); Ratio [4]: 16; MIC [5]: 0.5 mg/L (≈ 1.16 µM); Ratio [6]: 4; MIC [7]: 8 mg/L (≈ 18.5 µM); Ratio [8]: 4; MIC [9]: > 128 mg/L; MIC [10]: > 128 mg/L; MIC [11]: > 128 mg/L; MIC [12]: 0.25 mg/L (≈ 0.578 µM); MIC [13]: 0.25 mg/L (≈ 0.578 µM); Ratio [14]: 4; MIC [15]: 0.125 mg/L (≈ 0.289 µM); MIC [16]: > 128 mg/L; MIC [17]: > 128 mg/L; MIC [18]: 16 mg/L (≈ 37 µM); MIC [19]: 0.25 mg/L (≈ 0.578 µM); MIC [20]: 1 mg/L (≈ 2.31 µM); MIC [21]: > 128 mg/L; MIC [22]: 0.25 mg/L (≈ 0.578 µM)
